Results on one compound are retold here after ChEMBL document CHEMBL4834390, “Nanomolar-Potency 1,2,4-Triazoloquinoxaline Inhibitors of the Kidney Urea Transporter UT-A1” (J Med Chem, 2018).

The target in data set [1] is T1, Urea transporter 2 (Rattus norvegicus, UniProt Q62668).
T1 sequence (Q62668 whole entry): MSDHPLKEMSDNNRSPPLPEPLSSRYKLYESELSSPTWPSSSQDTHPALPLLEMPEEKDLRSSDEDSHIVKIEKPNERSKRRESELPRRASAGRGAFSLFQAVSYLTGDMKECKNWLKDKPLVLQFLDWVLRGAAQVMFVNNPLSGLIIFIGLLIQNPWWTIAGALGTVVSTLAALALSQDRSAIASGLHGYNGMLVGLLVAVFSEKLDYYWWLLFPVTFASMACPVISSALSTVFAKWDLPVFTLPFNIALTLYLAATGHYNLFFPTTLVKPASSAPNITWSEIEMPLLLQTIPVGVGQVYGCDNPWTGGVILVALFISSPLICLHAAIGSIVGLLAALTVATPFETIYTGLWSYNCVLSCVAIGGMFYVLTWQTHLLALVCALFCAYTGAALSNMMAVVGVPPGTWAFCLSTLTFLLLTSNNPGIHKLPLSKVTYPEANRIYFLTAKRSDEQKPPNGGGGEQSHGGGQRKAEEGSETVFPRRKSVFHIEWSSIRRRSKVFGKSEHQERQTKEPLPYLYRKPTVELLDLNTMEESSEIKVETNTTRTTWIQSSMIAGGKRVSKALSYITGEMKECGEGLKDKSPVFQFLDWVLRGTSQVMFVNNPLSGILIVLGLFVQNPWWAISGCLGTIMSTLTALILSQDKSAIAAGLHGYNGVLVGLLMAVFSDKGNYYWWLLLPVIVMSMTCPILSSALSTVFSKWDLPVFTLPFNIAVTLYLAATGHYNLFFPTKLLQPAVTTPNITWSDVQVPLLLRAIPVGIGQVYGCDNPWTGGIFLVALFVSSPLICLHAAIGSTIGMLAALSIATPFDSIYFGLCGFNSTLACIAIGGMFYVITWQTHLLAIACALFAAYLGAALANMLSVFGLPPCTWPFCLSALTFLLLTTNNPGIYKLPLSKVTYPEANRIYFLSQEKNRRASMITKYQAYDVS
Put plainly: Inhibition of rat UT-A1 expressed in MDCK cells incubated for 15 mins by fluorescence plate reader assay. The format is cell-based.

For data set [2], the target named is T2, Urea transporter 1 (Rattus norvegicus, UniProt P97689).
T2 sequence (P97689 whole entry): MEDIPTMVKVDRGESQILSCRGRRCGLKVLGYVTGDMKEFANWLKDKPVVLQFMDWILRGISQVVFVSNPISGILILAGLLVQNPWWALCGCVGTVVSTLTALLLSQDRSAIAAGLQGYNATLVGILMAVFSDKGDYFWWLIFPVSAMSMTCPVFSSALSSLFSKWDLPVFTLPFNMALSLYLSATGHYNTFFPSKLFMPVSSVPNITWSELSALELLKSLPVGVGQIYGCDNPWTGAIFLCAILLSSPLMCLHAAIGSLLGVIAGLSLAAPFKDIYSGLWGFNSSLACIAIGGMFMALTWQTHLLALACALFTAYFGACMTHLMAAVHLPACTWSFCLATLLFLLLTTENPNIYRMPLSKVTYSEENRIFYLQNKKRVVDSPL
Put plainly: Inhibition of rat UT-B incubated for 15 mins. The method in brief: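 Rat whole blood diluted to ~1.5% hematocrit in PBS with 1.25 M acetamide and 5 mM glucose; compound incubated 15 min, then cells mixed into isomolar buffer; lysis read by absorbance at 710 nm. Isomolar buffer as non-lysed and 0.7 mM phloretin as lysed control; % lysis computed from these; mean ± SEM, n = 3.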

Data set [3] has as its system MDCK. As to the kind of experiment: Cytotoxicity against dog MDCK cells at 10 uM after 24 hrs by alamar blue assay. The class given is cell-based, Canis lupus familiaris. The method in brief: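 MDCK cells stably co-expressing rat UT-A1, YFP-H148Q/V163S and human AQP1 grown 24 h at 37 °C, then exposed to compound at 10 µM for 24 h; viability read by AlamarBlue; mean ± SEM, n = 3.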
In general terms: Resazurin is reduced to fluorescent resorufin, in cell work by metabolically active cells.

A short description of data set [4]: Metabolic stability in Sprague-Dawley rat liver microsomes assessed as compound remaining at 5 uM preincubated for 5 mins followed by NADPH addition and measured at 30 mins by LC/MS analysis. The format is ADME, Microsome. Conditions: time 35 min, read-out: Stabilty. Put shortly:
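Compound at 5 µM preincubated 5 min at 37 °C with male Sprague-Dawley rat liver microsomes (1 mg protein/mL) in 0.1 M PBS pH 7.4. 1 mM NADPH then added, incubation continued at 37 °C for set times, then chilled and EtOAc-extracted. Parent compound measured by LC/MS as peak area/internal standard ratio; mean ± SEM, n = 3.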

A short description of data set [5]: Drug concentration in Wistar rat serum at 4 mg/kg, iv after 3 hrs by LC/MS analysis. The class given is ADME, organism-based. Put shortly:
(§1)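 Male Wistar rats (250–300 g) dosed 4 mg/kg iv in saline containing 20% dimethylacetamide and 1.28 mg/mL NaOH. Tail-vein blood taken at 15, 30, 60, 120, 180 min without anticoagulant, serum separated; urine collected 3 h in metabolic cages; samples frozen at –20 °C. LC/MS (ESI positive) quantitation against standards spiked into control rat urine or plasma.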

Data set [6] is described as follows: Drug concentration in Wistar rat urine at 4 mg/kg, iv after 3 hrs by LC/MS analysis. The class given is ADME, organism-based. The settings on record: read-out: Ct. The method in brief: as §1
Data set [7] has as its system Rattus norvegicus. As to the kind of experiment: Diuretic activity in Wistar rat assessed as increase in urine volume at 4 mg/kg, iv after 3 hrs. The class given is functional, organism-based. Put shortly:
(§2)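 Male Wistar rats (250–300 g), acclimated in metabolic cages 3 days (6 h/day). Urine voided spontaneously over 3 h before dosing, then 4 mg/kg iv via catheter in saline with 20% dimethylacetamide and 1.28 mg/mL NaOH, or vehicle. Urine collected 3 h after dosing; volume and osmolality compared with pretreatment (paired t-test); mean ± SEM, n = 4.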

For data set [8], the system named is Rattus norvegicus. As to the kind of experiment: Diuretic activity in Wistar rat assessed as reduction in urine osmolality at 4 mg/kg, iv after 3 hrs. The format is functional, organism-based. The method in brief:
as §2

Active and inactive are the calls of the source. No cut-off for these calls is given here.

One may read the IC50 as the concentration that gives 50% inhibition. The low end stands for inhibition by little substance, the high end for a need for much substance. For the compound `CCCc1nnc2c(Oc3ccc(NS(=O)(=O)c4cc(Cl)ccc4OC)cc3)nc3cc(F)c(F)cc3n12`, the IC50 in data set [1] is 300 nM; in data set [2], 800 nM. Further, the Activity entry in data set [3] is on record as “Non-Toxic”. Further, the remaining at 0.5 h, 5 µM in data set [4] amounted to 60%. Besides, the concentration at 3 h in data set [5] is above 2 µM; in data set [6] it was 6 µM. In addition, the result in data set [7] and in data set [8] was Active.
